Active and inactive are the calls of the source. The calls are words filed in the database; no cut-off is given here.
Tests used:
[1] = target: T1, Serotonin 2 (5-HT2) receptor (Rattus norvegicus, UniProt P30994+P08909+P14842); assay: Affinity towards [3H]- DOB -labeled 5-hydroxytryptamine 2 receptor sites in rat cortical homogenates
[2] = target: T1, Serotonin 2 (5-HT2) receptor; assay: Affinity towards [3H]- ketanserin-labeled 5-hydroxytryptamine 2 receptor sites in rat cortical homogenates
Outline: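 Label was 0.4 nM [3H]ketanserin, with 11 competitor concentrations run in triplicate and nonspecific binding defined by 1 μM cinanserin. Bound ligand was filtered onto glass fibre and counted by scintillation. IC50 came from nonlinear regression; Ki = IC50/(1+[D]/KD).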

[3] = species on record: Rattus norvegicus; assay: The compound was tested for effective dose ( ED 50) against stimulus generation with rats trained to discriminate (R) (-)-DOB from saline; type: functional
Outline: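 Male Sprague-Dawley rats (n = 6) on a two-lever operant task for sweetened milk, VI 15-s schedule. Trained to discriminate 0.2 mg/kg ip training drug from 1.0 mL/kg 0.9% saline, 15 min pre-session. Test doses were given ip in random order to groups of 3–6, with 15-min pretreatment and a 2.5-min extinction session. ED50 was calculated from dose-response data.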

[4] = test system: Rattus norvegicus; assay: The number of responses made on the (R)(-)-DOB appropriate lever, generation studies was calculated at dose 1.0 mg/kg; type: functional
Outline: (§1)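 Male Sprague-Dawley rats (n = 6) were trained on a two-lever operant task for sweetened-milk reward to discriminate 0.2 mg/kg (R)-(-)-DOB-HCl ip from 1.0 mL/kg 0.9% saline, with a VI 15-s schedule and 15-min sessions. Test doses were given ip 15 min before a 2.5-min extinction session, in random order, to groups of 3-6 rats. Read-out was % drug-lever responses; fewer than five total responses counted as disrupted.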

[5] = test system: Rattus norvegicus; assay: The number of responses made on the (R)(-)-DOB appropriate lever, generation studies was calculated at dose 0.3 mg/kg; type: functional; outline: as §1
[6] = test system: Rattus norvegicus; assay: The number of responses made on the (R)(-)-DOB appropriate lever, generation studies was calculated at dose 0.6 mg/kg; type: functional; outline: as §1
[7] = test system: Rattus norvegicus; assay: The number of responses made on the (R)(-)-DOB appropriate lever, generation studies was calculated at dose 1.2 mg/kg; type: functional; outline: as §1
[8] = test system: Rattus norvegicus; assay: The number of responses made on the (R)(-)-DOB appropriate lever, generation studies was calculated at dose 1.3 mg/kg; type: functional; outline: as §1
[9] = test system: Rattus norvegicus; assay: The number of responses made on the (R)(-)-DOB appropriate lever, generation studies was calculated at dose 1.4 mg/kg; NR means not responding; type: functional, organism-based; set-up: dose 1.4 mg/kg; outline: as §1
[10] = test system: Rattus norvegicus; assay: The number of responses made on the (R)(-)-DOB appropriate lever, generation studies was calculated at dose 1.5 mg/kg; NR means not responding; type: functional, organism-based; set-up: dose 1.5 mg/kg; outline: as §1
[11] = test system: Rattus norvegicus; assay: The number of animals responding per number of animals receiving the drug (2/6)in the stimulus-generation studies was calculated at dose 1.5 mg/kg; type: functional
Outline: (§2)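 Male Sprague-Dawley rats were trained to discriminate 0.2 mg/kg ip training drug from saline (two levers, VI 15-s, milk reward). Test doses were given ip 15 min pre-session in random order to groups of 3–6. In the 2.5-min extinction session, rats making fewer than five total responses were counted as disrupted. N is animals responding over animals dosed.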

[12] = test system: Rattus norvegicus; assay: The number of animals responding per number of animals receiving the drug (3/3) in the stimulus-generation studies was calculated at dose 0.3 mg/kg; type: functional; outline: as §2
[13] = test system: Rattus norvegicus; assay: The number of animals responding per number of animals receiving the drug (3/3)in the stimulus-generation studies was calculated at dose 1.0 mg/kg; type: functional; outline: as §2
[14] = test system: Rattus norvegicus; assay: The number of animals responding per number of animals receiving the drug (4/4)in the stimulus-generation studies was calculated at dose 0.6 mg/kg; type: functional; outline: as §2
[15] = test system: Rattus norvegicus; assay: The number of animals responding per number of animals receiving the drug (5/5)in the stimulus-generation studies was calculated at dose 1.3 mg/kg; type: functional; outline: as §2
[16] = test system: Rattus norvegicus; assay: The number of animals responding per number of animals receiving the drug(2/6) in the stimulus-generation studies was calculated at dose 1.4 mg/kg; type: functional; outline: as §2
[17] = test system: Rattus norvegicus; assay: The number of animals responding per number of animals receiving the drug(3/4) in the stimulus-generation studies was calculated at dose 1.2 mg/kg; type: functional; outline: as §2
[18] = test system: Rattus norvegicus; assay: The mean responses per minute during the 2.5 min extinction session in the stimulus-generation studies was calculated at dose 1.2 mg/kg; type: functional
Outline: (§3)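 Rats were trained on a two-lever drug-versus-saline discrimination (0.2 mg/kg ip training dose, VI 15-s, food reward). Challenge doses were given ip 15 min before a 2.5-min extinction test, in random order, to groups of 3–6 rats, with at least three training sessions between tests. Response rate is responses per minute over the extinction session.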

[19] = test system: Rattus norvegicus; assay: The mean responses per minute during the 2.5 min extinction session in the stimulus-generation studies was calculated at dose 1.3 mg/kg; type: functional; outline: as §3
[20] = test system: Rattus norvegicus; assay: The mean responses per minute during the 2.5 min extinction session in the stimulus-generation studies was calculated at dose 0.3 mg/kg; type: functional; outline: as §3
[21] = test system: Rattus norvegicus; assay: The mean responses per minute during the 2.5 min extinction session in the stimulus-generation studies was calculated at dose 1.0 mg/kg; type: functional; outline: as §3
[22] = test system: Rattus norvegicus; assay: The mean responses per minute during the 2.5 min extinction session in the stimulus-generation studies was calculated at dose 0.6 mg/kg; type: functional; outline: as §3
[23] = species on record: Rattus norvegicus; assay: The number of responses made on the (R)(-)-DOB appropriate level, generation studies was calculated at dose 2.0 mg / kg; type: functional; outline: as §1
[24] = species on record: Rattus norvegicus; assay: The number of responses made on the (R)(-)-DOB appropriate level, generation studies was calculated at dose 2.2 mg / kg; type: functional; outline: as §1
[25] = species on record: Rattus norvegicus; assay: The number of responses made on the (R)(-)-DOB appropriate level, generation studies was calculated at dose 0.7 mg / kg; type: functional; outline: as §1
[26] = species on record: Rattus norvegicus; assay: The number of responses made on the (R)(-)-DOB appropriate level, generation studies was calculated at dose 1.2 mg / kg; type: functional; outline: as §1
[27] = species on record: Rattus norvegicus; assay: The number of animals responding per number of animals receiving the drug(3/4) in the stimulus-generation studies, was calculated at dose 2.2 mg / kg; type: functional; outline: as §2
[28] = species on record: Rattus norvegicus; assay: The number of animals responding per number of animals receiving the drug (3/3)in the stimulus-generation studies, was calculated at dose 1.2 mg / kg; type: functional; outline: as §2
[29] = species on record: Rattus norvegicus; assay: The number of animals responding per number of animals receiving the drug (4/4)in the stimulus-generation studies, was calculated at dose 2.0 mg / kg; type: functional; outline: as §2
[30] = species on record: Rattus norvegicus; assay: The number of animals responding per number of animals receiving the drug (4/4)in the stimulus-generation studies, was calculated at dose 0.7 mg / kg; type: functional; outline: as §2
[31] = species on record: Rattus norvegicus; assay: The mean responses per minute during the 2.5 min extinction session in the stimulus-generation studies was calculated at dose 2.0 mg / kg; type: functional; outline: as §3
[32] = species on record: Rattus norvegicus; assay: The mean responses per minute during the 2.5 min extinction session in the stimulus-generation studies was calculated at dose 2.2 mg / kg; type: functional; outline: as §3
[33] = species on record: Rattus norvegicus; assay: The mean responses per minute during the 2.5 min extinction session in the stimulus-generation studies was calculated at dose 0.7 mg / kg; type: functional; outline: as §3
[34] = species on record: Rattus norvegicus; assay: The mean responses per minute during the 2.5 min extinction session in the stimulus-generation studies was calculated at dose 1.2 mg / kg; type: functional; outline: as §3

CNC(C)Cc1cc(OC)c(Br)cc1OC (stereo unspecified)
Ki [1]: 0.0077 µM | Ki [2]: 0.079 µM | ED50 [3]: 0.82 mg/kg | Responding [4]: 50% | Responding [5]: 12% | Responding [6]: 28% | Responding [7]: 70% | Responding [8]: 82% | Responding [9]: inactive | Responding [10]: inactive | No. of animals responding/animals receiving drug [11]: 2 | No. of animals responding/animals receiving drug [12]: 3 | No. of animals responding/animals receiving drug [13]: 3 | No. of animals responding/animals receiving drug [14]: 4 | No. of animals responding/animals receiving drug [15]: 5 | No. of animals responding/animals receiving drug [16]: 2 | No. of animals responding/animals receiving drug [17]: 3 | Response rate [18]: 13.3 | Response rate [19]: 8 | Response rate [20]: 11.6 | Response rate [21]: 12 | Response rate [22]: 13.6

COc1cc(CC(C)[N+](C)(C)C)c(OC)cc1Br.[I-] (stereo unspecified)
Ki [1]: 8.25 µM | Ki [2]: > 25 µM | Responding [23]: 38% | Responding [24]: 3% | Responding [25]: 3% | Responding [26]: 9% | No. of animals responding/animals receiving drug [27]: 3 | No. of animals responding/animals receiving drug [28]: 3 | No. of animals responding/animals receiving drug [29]: 4 | No. of animals responding/animals receiving drug [30]: 4 | Response rate [31]: 7.3 | Response rate [32]: 3.7 | Response rate [33]: 16.2 | Response rate [34]: 11.9
